Source: ChEMBL document CHEMBL2417529, “An expedient, ionic liquid mediated multi-component synthesis of novel piperidone grafted cholinesterase enzymes inhibitors and their molecular modeling study” (Eur J Med Chem, 2013)

What was measured:
[1] = Selectivity ratio of IC50 for electric eel AChE to IC50 for horse serum BChE
Summary of the method: (§1)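 Ratio of IC50s from Ellman microplate assays in 0.1 M sodium phosphate pH 8 with 1% final DMSO. AChE (Electrophorus electricus) used acetylthiocholine iodide; BChE (equine serum) used S-butyrylthiocholine chloride, each 14 mM stock. Enzyme and sample preincubated 15 min at 25 °C, then DTNB and substrate added. A412 read at 30 min in triplicate; IC50 from five concentrations.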

[2] = Selectivity ratio of IC50 for horse serum BChE to IC50 for electric eel AChE; summary of the method: as §1
Cholinesterase = Cholinesterase (Equus caballus, UniProt P81908); assay: Inhibition of horse serum BChE using S-butyrylthiocholine chloride as substrate preincubated for 15 mins followed by substrate addition measured after 30 mins by Ellman's microplate assay
Summary of the method: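 Equine serum BChE preincubated with test samples in 0.1 M sodium phosphate buffer pH 8 for 15 min at 25 °C. DTNB added, then S-butyrylthiocholine chloride (14 mM stock). Colored product read at 412 nm 30 min after reaction start. Final DMSO 1%; triplicates; blank-corrected absorbance; % inhibition versus control; IC50 from five concentrations.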

Acetylcholinesterase = Acetylcholinesterase (Electrophorus electricus, UniProt O42275); assay: Inhibition of electric eel AChE using acetylthiocholine iodide as substrate preincubated for 15 mins followed by substrate addition measured after 30 mins by Ellman's microplate assay
Chain of Acetylcholinesterase (O42275 whole entry): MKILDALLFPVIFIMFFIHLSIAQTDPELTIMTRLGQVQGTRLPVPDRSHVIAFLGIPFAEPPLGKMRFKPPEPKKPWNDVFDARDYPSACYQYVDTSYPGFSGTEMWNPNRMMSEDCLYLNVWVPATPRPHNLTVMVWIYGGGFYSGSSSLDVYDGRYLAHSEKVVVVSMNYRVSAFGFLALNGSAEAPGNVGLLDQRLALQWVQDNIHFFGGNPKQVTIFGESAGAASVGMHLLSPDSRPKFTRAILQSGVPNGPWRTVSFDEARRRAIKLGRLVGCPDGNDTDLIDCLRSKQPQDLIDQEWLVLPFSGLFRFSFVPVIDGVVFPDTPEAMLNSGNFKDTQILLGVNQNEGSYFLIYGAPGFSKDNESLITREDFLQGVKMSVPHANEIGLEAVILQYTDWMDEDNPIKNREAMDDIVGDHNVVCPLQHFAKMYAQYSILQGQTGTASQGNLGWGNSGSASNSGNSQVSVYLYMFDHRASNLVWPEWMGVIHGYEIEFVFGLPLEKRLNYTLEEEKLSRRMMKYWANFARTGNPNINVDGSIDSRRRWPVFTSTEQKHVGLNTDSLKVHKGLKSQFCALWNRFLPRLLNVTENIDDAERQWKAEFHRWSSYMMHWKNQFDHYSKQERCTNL

Chain of Cholinesterase (P81908 whole entry): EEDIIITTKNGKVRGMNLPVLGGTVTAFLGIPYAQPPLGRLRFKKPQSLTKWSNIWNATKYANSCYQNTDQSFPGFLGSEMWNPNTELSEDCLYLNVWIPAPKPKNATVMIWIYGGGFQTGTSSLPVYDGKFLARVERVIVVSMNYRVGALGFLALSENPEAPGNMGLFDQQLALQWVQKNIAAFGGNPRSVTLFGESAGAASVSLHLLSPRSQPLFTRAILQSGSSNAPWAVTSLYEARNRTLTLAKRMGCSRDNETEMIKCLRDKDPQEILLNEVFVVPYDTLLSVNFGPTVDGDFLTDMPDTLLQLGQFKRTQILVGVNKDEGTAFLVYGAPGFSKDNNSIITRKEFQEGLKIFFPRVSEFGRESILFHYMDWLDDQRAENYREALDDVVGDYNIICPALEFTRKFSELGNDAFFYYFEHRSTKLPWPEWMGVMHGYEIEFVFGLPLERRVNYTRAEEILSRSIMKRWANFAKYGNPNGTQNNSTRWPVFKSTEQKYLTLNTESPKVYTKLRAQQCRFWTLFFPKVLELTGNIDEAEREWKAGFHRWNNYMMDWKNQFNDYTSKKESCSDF

CCN1CC2=C(NC(=S)NC2c2ccccc2)/C(=C/c2ccccc2)C1 (stereo unspecified)
Ratio IC50 [1]: 0.22
Ratio IC50 [2]: 4.56
IC50 (Cholinesterase): 4.2 µM
IC50 (Acetylcholinesterase): 0.92 µM

CCN1CC2=C(NC(=S)NC2c2ccc(F)cc2)/C(=C/c2ccc(F)cc2)C1 (stereo unspecified)
Ratio IC50 [1]: 0.36
Ratio IC50 [2]: 2.76
IC50 (Cholinesterase): 5.98 µM
IC50 (Acetylcholinesterase): 2.07 µM

CCN1CC2=C(NC(=S)NC2c2ccccc2Cl)/C(=C/c2ccccc2Cl)C1 (stereo unspecified)
Ratio IC50 [1]: 2.3
Ratio IC50 [2]: 0.43
IC50 (Cholinesterase): 3.57 µM
IC50 (Acetylcholinesterase): 8.22 µM

CCN1CC2=C(NC(=S)NC2c2ccccc2OC)/C(=C/c2ccccc2OC)C1 (stereo unspecified)
Ratio IC50 [1]: 0.61
Ratio IC50 [2]: 1.65
IC50 (Cholinesterase): 8.13 µM
IC50 (Acetylcholinesterase): 4.92 µM

CCN1CC2=C(NC(=S)NC2c2ccccc2F)/C(=C/c2ccccc2F)C1 (stereo unspecified)
Ratio IC50 [1]: 1.24
Ratio IC50 [2]: 0.81
IC50 (Cholinesterase): 4.48 µM
IC50 (Acetylcholinesterase): 5.54 µM

CCN1CC2=C(NC(=S)NC2c2cccc([N+](=O)[O-])c2)/C(=C/c2cccc([N+](=O)[O-])c2)C1 (stereo unspecified)
Ratio IC50 [1]: 1.54
Ratio IC50 [2]: 0.65
IC50 (Cholinesterase): 5.11 µM
IC50 (Acetylcholinesterase): 7.88 µM

CCN1CC2=C(NC(=S)NC2c2ccc(C)cc2)/C(=C/c2ccc(C)cc2)C1 (stereo unspecified)
Ratio IC50 [1]: 1.06
Ratio IC50 [2]: 0.94
IC50 (Cholinesterase): 4.73 µM
IC50 (Acetylcholinesterase): 5.02 µM

S=C1NC2=C(CN(CCN3CCOCC3)C/C2=C\c2ccc(Cl)cc2Cl)C(c2ccc(Cl)cc2Cl)N1 (stereo unspecified)
Ratio IC50 [1]: 1.47
Ratio IC50 [2]: 0.68
IC50 (Cholinesterase): 5.87 µM
IC50 (Acetylcholinesterase): 8.67 µM

Fc1ccccc1/C=C1\CN(CCN2CCOCC2)CC2=C1NC(=S)NC2c1ccccc1F (stereo unspecified)
Ratio IC50 [1]: 3.14
Ratio IC50 [2]: 0.32
IC50 (Cholinesterase): 2.97 µM
IC50 (Acetylcholinesterase): 9.32 µM

Cc1ccccc1/C=C1\CN(CCN2CCOCC2)CC2=C1NC(=S)NC2c1ccccc1C (stereo unspecified)
Ratio IC50 [1]: 4.31
Ratio IC50 [2]: 0.23
IC50 (Cholinesterase): 1.89 µM
IC50 (Acetylcholinesterase): 8.15 µM

Fc1ccc(/C=C2\CN(CCN3CCOCC3)CC3=C2NC(=S)NC3c2ccc(F)cc2)cc1 (stereo unspecified)
Ratio IC50 [1]: 1.97
Ratio IC50 [2]: 0.51
IC50 (Cholinesterase): 3.41 µM
IC50 (Acetylcholinesterase): 6.72 µM

S=C1NC2=C(CN(CCN3CCOCC3)C/C2=C\c2ccccc2Cl)C(c2ccccc2Cl)N1 (stereo unspecified)
Ratio IC50 [1]: 2.77
Ratio IC50 [2]: 0.36
IC50 (Cholinesterase): 2.44 µM
IC50 (Acetylcholinesterase): 6.75 µM

S=C1NC2=C(CN(CCN3CCOCC3)C/C2=C\c2ccc(Cl)cc2)C(c2ccc(Cl)cc2)N1 (stereo unspecified)
Ratio IC50 [1]: 1.28
Ratio IC50 [2]: 0.78
IC50 (Cholinesterase): 4.28 µM
IC50 (Acetylcholinesterase): 5.49 µM

S=C1NC2=C(CN(CCN3CCOCC3)C/C2=C\c2ccccc2)C(c2ccccc2)N1 (stereo unspecified)
Ratio IC50 [1]: 1.39
Ratio IC50 [2]: 0.72
IC50 (Cholinesterase): 3.23 µM
IC50 (Acetylcholinesterase): 4.49 µM

CCN1CC2=C(NC(=S)NC2c2ccccc2C)/C(=C/c2ccccc2C)C1 (stereo unspecified)
Ratio IC50 [1]: 1.57
Ratio IC50 [2]: 0.64
IC50 (Cholinesterase): 3.93 µM
IC50 (Acetylcholinesterase): 6.17 µM

CCN1CC2=C(NC(=S)NC2c2ccc(Cl)cc2Cl)/C(=C/c2ccc(Cl)cc2Cl)C1 (stereo unspecified)
Ratio IC50 [1]: 2.42
Ratio IC50 [2]: 0.41
IC50 (Cholinesterase): 3.61 µM
IC50 (Acetylcholinesterase): 8.75 µM

COc1ccccc1/C=C1\CN(CCN2CCOCC2)CC2=C1NC(=S)NC2c1ccccc1OC (stereo unspecified)
Ratio IC50 [1]: 1.42
Ratio IC50 [2]: 0.71
IC50 (Cholinesterase): 5.93 µM
IC50 (Acetylcholinesterase): 8.39 µM

CCN1CC2=C(NC(=S)NC2c2ccc(Cl)cc2)/C(=C/c2ccc(Cl)cc2)C1 (stereo unspecified)
Ratio IC50 [1]: 0.22
Ratio IC50 [2]: 4.56
IC50 (Cholinesterase): 5.88 µM
IC50 (Acetylcholinesterase): 1.29 µM

Cc1ccc(/C=C2\CN(CCN3CCOCC3)CC3=C2NC(=S)NC3c2ccc(C)cc2)cc1 (stereo unspecified)
Ratio IC50 [1]: 2
Ratio IC50 [2]: 0.5
IC50 (Cholinesterase): 3.58 µM
IC50 (Acetylcholinesterase): 7.16 µM
